Measured values from publication PMC12394810 (RSC Advances, 2025).
“Also recorded” adds a separate entry of the source.

Experiments:
[1] = tested on: HEK-293 (human embryonic kidney cell line); assay: MTT cytotoxicity assay, HEK-293; type: cell-based; settings: HEK293, 48 h, read-out: IC50 HEK-293
[2] = tested on: DU145 (human prostate cell line); assay: MTT cytotoxicity assay, DU145; type: cell-based; settings: DU-145, 48 h, read-out: IC50 DU145
Summary of the method: (§1)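 ATCC cells grown in DMEM with 10% FBS, 2 mM L-glutamine and 100 μg/mL penicillin–streptomycin at 37 °C, 5% CO2. Medium refreshed, 10 μL of 12 mM MTT stock added, then 4 h in the dark at 37 °C. Formazan dissolved in DMSO and read at 570 nm against media-only blanks. Three independent experiments; IC50 by linear regression.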

[3] = tested on: SKBR-3 (human breast cancer cell line); assay: MTT cytotoxicity assay, SKBR-3; type: cell-based; settings: SK-BR-3, 48 h, read-out: IC50 SKBR-3
Summary of the method: as §1

[4] = tested on: HepG2 (Human hematoma cell line); assay: MTT cytotoxicity assay, HEPG2; type: cell-based; settings: HepG2, 48 h, read-out: IC50 HEPG2
Summary of the method: as §1

[5] = tested on: Bacillus subtilis MTCC 121; assay: Agar well diffusion, antibacterial; type: cell-based; settings: 1 mg/mL, 18 hrs
Summary of the method: (§2)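 Agar well diffusion per CLSI (2012). Bacteria grown on Mueller–Hinton agar and kept in Mueller–Hinton broth at 37 °C for 24 h. Inoculum spread evenly over the agar, 6–8 mm wells punched, and each well loaded with 20–100 μL test compound. Plates incubated at 37 °C and zones of inhibition measured in mm.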

[6] = tested on: Candida albicans MTCC 227; assay: Agar well diffusion, antifungal; type: cell-based; settings: for zone of inhibition at 1000 µg/mL: Candida albicans, MTCC227, 18 h, read-out: Zone of inhibition Candida albicans
Summary of the method: (§3)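 Fungal strains kept like the bacteria (Mueller–Hinton media) but at 30 °C. Agar well diffusion per CLSI (2012): inoculum spread over the agar, 6–8 mm wells punched, and 20–100 μL test compound added per well. Plates incubated at 30 °C and zone of inhibition diameter read in mm.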

[7] = tested on: Staphylococcus aureus MTCC 96; assay: Agar well diffusion, antibacterial; type: cell-based; settings: 1 mg/mL, 18 hrs
Summary of the method: as §2

[8] = tested on: Escherichia coli MTCC 730; assay: Agar well diffusion, antibacterial; type: cell-based; settings: 1 mg/mL, 18 hrs
Summary of the method: as §2

[9] = tested on: Klebsiella pneumoniae MTCC 109; assay: Agar well diffusion, antibacterial; type: cell-based; settings: 1 mg/mL, 18 hrs
Summary of the method: as §2

[10] = tested on: erythrocytes (heparinized human blood); assay: Erythrocyte osmotic fragility; type: cell-based; settings: 1 μL of 10 mg mL^−1 stock, 37 °C, 30 min
[11] = tested on: Swiss albino mice; assay: In vivo acute oral toxicity of compound 5n; settings: for ALKP / Albumin / Bilirubin / Body weight / Cholesterol / Creatinine / Haemoglobin / RBC / SGOT / SGPT / Serum protein / Triglycerides / WBC: n = 6
Summary of the method: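 30 Swiss albino mice (15 male, 15 female; 22–25 g), 7-day acclimatization, 22 ± 5 °C, 12 h light/dark, standard feed and water ad libitum. Five groups of 3 male + 3 female. Single oral dose of test compound at 5, 50, 300 or 1000 mg kg−1, suspended in gum acacia and 0.7% CMC; controls received vehicle. Clinical observation, body weight, haematology, serum biochemistry, organ weights; mean ± SE, n = 6, compared with control.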

[12] = tested on: Candida tropicalis MTCC 230; assay: Agar well diffusion, antifungal; type: cell-based; settings: 1 mg/mL, 18 hrs
Summary of the method: as §3

[13] = single acute oral dose 5, 50, 300, 1000 mg kg^−1
[14] = single oral dose 5 mg kg^−1, mean ± SE
[15] = single oral dose 50 mg kg^−1, mean ± SE
[16] = single oral dose 300 mg kg^−1, mean ± SE
[17] = single oral dose 1000 mg kg^−1, mean ± SE

## O=C(/C=C/C=C/c1ccccc1)c1ccccc1OCc1cccc(Cl)c1 [Compound 5a, (2E,4E)-1-(2-((3-Chlorobenzyl)oxy)phenyl)-5-phenylpenta-2,4-dien-1-one]
[1]
  IC50: 30.1 ± 8.3 µM
[2]
  IC50: 45.2 ± 2.1 µM
[3]
  IC50: 20.8 ± 1.7 µM
[4]
  IC50: 40.3 ± 2.9 µM

## O=C(/C=C/C=C/c1ccccc1)c1ccccc1OCc1ccccc1Br [Compound 5h, (2E,4E)-1-(2-((2-Bromobenzyl)oxy)phenyl)-5-phenylpenta-2,4-dien-1-one]
[1]
  IC50: 23.4 ± 4.7 µM
[2]
  IC50: 28.6 ± 2.2 µM
[3]
  IC50: 244 ± 4.7 µM
[4]
  IC50: 45 ± 3.3 µM

## O=C/C=C/c1ccccc1 [Compound 1, (E)-3-phenylprop-2-enal, reference compound]
[1]
  IC50: 20.6 ± 1 µM
[5]
  Zone of inhibition Bacillus subtilis: 7–8 mm
[6]
  zone of inhibition at 1000 µg/mL: 11 mm
[2]
  IC50: 22.4 ± 1.6 µM
[3]
  IC50: 13.9 ± 1.6 µM
[7]
  Zone of inhibition Staphylococcus aureus: 7–8 mm
[8]
  Zone of inhibition Escherichia coli: 7–8 mm
[9]
  Zone of inhibition Klebsiella pneumoniae: 7–8 mm
[4]
  IC50: 21.8 ± 1 µM

## O=C(/C=C/C=C/c1ccccc1)c1ccccc1OCCBr [Compound 5n, (2E,4E)-1-(2-(2-Bromoethoxy)phenyl)-5-phenylpenta-2,4-dien-1-one]
[1]
  IC50: 18.5 ± 1.1 µM
[2]
  IC50: 8.72 ± 1.8 µM
[10]
  MEF50 (Mean Erythrocyte Fragility; concentration of PBS at which 50% of erythrocytes undergo hemolysis): 0.457
[3]
  IC50: 7.69 ± 2.8 µM
[11]; oral
  Dose well tolerated / safe as a single acute oral dose: up to 1000 mg kg^−1
[11]; [13]
  Gross pathology, absolute and relative organ weights: no significant abnormalities in absolute or relative organ weights
  Morbidity, mortality, abnormal clinical signs: no morbidity, mortality, or abnormal clinical signs; also recorded: no morbidity, mortality
[11]; [14]
  ALKP: 170.67 ± 13.43 U L^−1
  Albumin: 2.55 ± 0.19 g/dL
  Bilirubin: 0.50 ± 0.00 mg/dL
  Body weight: 31.33 ± 1.54 g
  Cholesterol: 113.94 ± 4.49 mg/dL
  Creatinine: 0.92 ± 0.08 mg/dL
  Haemoglobin: 12.74 ± 0.51 g/dL
  RBC: 8.20 ± 0.60 million per mm^3
  SGOT: 20.84 ± 0.88 U L^−1
  SGPT: 16.76 ± 0.67 U L^−1
  Serum protein: 5.85 ± 0.13 mg/mL
  Triglycerides: 111.43 ± 4.39 mg/dL
  WBC: 9.48 ± 0.68 1000*/mm^3
[11]; [15]
  ALKP: 164.25 ± 13.54 U L^−1
  Albumin: 2.58 ± 0.07 g/dL
  Bilirubin: 0.51 ± 0.00 mg/dL
  Body weight: 28.33 ± 0.72 g
  Cholesterol: 110.16 ± 3.57 mg/dL
  Creatinine: 0.86 ± 0.06 mg/dL
  Haemoglobin: 12.68 ± 0.67 g/dL
  RBC: 7.77 ± 0.66 million per mm^3
  SGOT: 20.60 ± 1.71 U L^−1
  SGPT: 18.63 ± 0.59 U L^−1
  Serum protein: 5.76 ± 0.16 mg/mL
  Triglycerides: 111.02 ± 5.61 mg/dL
  WBC: 9.54 ± 0.79 1000*/mm^3
[11]; [16]
  ALKP: 173.23 ± 14.47 U L^−1
  Albumin: 2.55 ± 0.19 g/dL
  Bilirubin: 0.49 ± 0.02 mg/dL
  Body weight: 31.82 ± 0.96 g
  Cholesterol: 111.51 ± 3.48 mg/dL
  Creatinine: 0.90 ± 0.13 mg/dL
  Haemoglobin: 12.68 ± 0.71 g/dL
  RBC: 7.34 ± 0.38 million per mm^3
  SGOT: 19.39 ± 1.51 U L^−1
  SGPT: 18.03 ± 0.64 U L^−1
  Serum protein: 5.86 ± 0.18 mg/mL
  Triglycerides: 110.41 ± 3.90 mg/dL
  WBC: 10.13 ± 0.50 1000*/mm^3
[11]; [17]
  ALKP: 170.75 ± 6.26 U L^−1
  Albumin: 2.70 ± 0.09 g/dL
  Bilirubin: 0.47 ± 0.04 mg/dL
  Body weight: 27.92 ± 1.30 g
  Cholesterol: 107.82 ± 3.48 mg/dL
  Creatinine: 0.97 ± 0.09 mg/dL
  Haemoglobin: 12.42 ± 0.55 g/dL
  RBC: 7.54 ± 0.62 million per mm^3
  SGOT: 19.73 ± 1.43 U L^−1
  SGPT: 17.55 ± 1.23 U L^−1
  Serum protein: 5.93 ± 0.13 mg/mL
  Triglycerides: 108.74 ± 2.77 mg/dL
[4]
  IC50: 9.38 ± 1.6 µM

## O=C(/C=C/C=C/c1ccccc1)c1ccccc1OCc1ccc(F)cc1 [Compound 5e, (2E,4E)-1-(2-((4-Fluorobenzyl)oxy)phenyl)-5-phenylpenta-2,4-dien-1-one]
[1]
  IC50: 49.8 ± 2.8 µM
[2]
  IC50: 278.6 ± 1.7 µM
[3]
  IC50: 56.1 ± 1.8 µM
[4]
  IC50: 282 ± 5.7 µM

## CCCCCCOc1ccccc1C(=O)/C=C/C=C/c1ccccc1 [Compound 5l, (2E,4E)-1-(2-(Hexyloxy)phenyl)-5-phenylpenta-2,4-dien-1-one]
[12]
  Zone of inhibition Candida tropicalis: showed activity
[1]
  IC50: 98 ± 10.1 µM
[6]; 1 mg/mL, 18 hrs
  Zone of inhibition Candida albicans: showed activity
[6]
  zone of inhibition at 1000 µg/mL: 8 mm
[2]
  IC50: 29 ± 2.1 µM
[3]
  IC50: 23.5 ± 4.1 µM
[4]
  IC50: 46.7 ± 2.2 µM

## O=C(/C=C/C=C/c1ccccc1)c1ccccc1OCc1ccccc1 [Compound 5k, (2E,4E)-1-(2-(Benzyloxy)phenyl)-5-phenylpenta-2,4-dien-1-one]
[1]
  IC50: 109.4 ± 0.7 µM
[2]
  IC50: 55.6 ± 3.7 µM
[3]
  IC50: 80.3 ± 8.7 µM
[4]
  IC50: 46.6 ± 1.4 µM

## O=C(/C=C/C=C/c1ccccc1)c1ccccc1OCc1ccccc1Cl [Compound 5d, (2E,4E)-1-(2-((2-Chlorobenzyl)oxy)phenyl)-5-phenylpenta-2,4-dien-1-one]
[1]
  IC50: 203 ± 5.3 µM
[2]
  IC50: 46.1 ± 1.1 µM
[3]
  IC50: 75.9 ± 4.8 µM
[4]
  IC50: 41.4 ± 3.9 µM

## O=C(/C=C/C=C/c1ccccc1)c1ccccc1O [Compound 3, (2E,4E)-1-(2-hydroxyphenyl)-5-phenylpenta-2,4-dien-1-one]
[1]
  IC50: 67.4 ± 9.1 µM
[2]
  IC50: 83.5 ± 7.3 µM
[3]
  IC50: 20.8 ± 4.1 µM
[4]
  IC50: 40.1 ± 2 µM

## O=C(/C=C/C=C/c1ccccc1)c1ccccc1OCc1ccc(Cl)c(Cl)c1 [Compound 5b, (2E,4E)-1-(2-((3,4-dichlorobenzyl)oxy)phenyl)-5-phenylpenta-2,4-dien-1-one]
[1]
  IC50: 20.4 ± 1.6 µM
[2]
  IC50: 17.9 ± 3.4 µM
[10]
  MEF50 (Mean Erythrocyte Fragility; concentration of PBS at which 50% of erythrocytes undergo hemolysis): 0.538
[3]
  IC50: 22.4 ± 2.4 µM
[4]
  IC50: 9.19 ± 0.6 µM

## N#Cc1ccccc1COc1ccccc1C(=O)/C=C/C=C/c1ccccc1 [Compound 5i, 2-((2-((2E,4E)-5-Phenylpenta-2,4-dienoyl)phenoxy)methyl) benzonitrile]
[1]
  IC50: 48.2 ± 5 µM
[2]
  IC50: 68.4 ± 2.8 µM
[3]
  IC50: 75.3 ± 2.1 µM
[4]
  IC50: 42 ± 2.1 µM

## Cc1ccc(COc2ccccc2C(=O)/C=C/C=C/c2ccccc2)cc1 [Compound 5j, (2E,4E)-1-(2-((4-Methylbenzyl)oxy)phenyl)-5-phenylpenta-2,4-dien-1-one]
[1]
  IC50: 23.6 ± 1.4 µM
[2]
  IC50: 21.3 ± 5.6 µM
[3]
  IC50: 7.87 ± 2.1 µM
[4]
  IC50: 25.7 ± 1.5 µM

## CCCCCOc1ccccc1C(=O)/C=C/C=C/c1ccccc1 [Compound 5m, (2E,4E)-1-(2-(Pentyloxy)phenyl)-5-phenylpenta-2,4-dien-1-one]
[1]
  IC50: 104 ± 7.3 µM
[2]
  IC50: 126.8 ± 0.2 µM
[3]
  IC50: 125 ± 6 µM
[4]
  IC50: 33.2 ± 0.7 µM

## COc1cccc2c1C(=O)c1c(O)c3c(c(O)c1C2=O)C[C@@](O)(C(=O)CO)C[C@@H]3O[C@H]1C[C@H](N)[C@H](O)[C@H](C)O1 [Doxorubicin, reference compound]
[2]
  IC50: 0.45 ± 0.52 µM
[3]
  IC50: 0.7 ± 0.56 µM
[4]
  IC50: 2.5 ± 1.42 µM

## O=c1c(O)c(-c2ccc(O)c(O)c2)oc2cc(O)cc(O)c12 [Quercetin, reference compound]
[10]
  MEF50 (Mean Erythrocyte Fragility; concentration of PBS at which 50% of erythrocytes undergo hemolysis): 0.431

## O=C(/C=C/C=C/c1ccccc1)c1ccccc1OCc1ccc(Br)cc1 [Compound 5g, (2E,4E)-1-(2-((4-Bromobenzyl)oxy)phenyl)-5-phenylpenta-2,4-dien-1-one]
[1]
  IC50: 27.6 ± 4.2 µM
[2]
  IC50: 16.9 ± 2.3 µM
[3]
  IC50: 15.7 ± 2.8 µM
[4]
  IC50: 25.8 ± 1.6 µM

## O=C(/C=C/C=C/c1ccccc1)c1ccccc1OCc1ccc(Cl)cc1 [Compound 5c, (2E,4E)-1-(2-((4-Chlorobenzyl)oxy)phenyl)-5-phenylpenta-2,4-dien-1-one]
[1]
  IC50: 22.3 ± 1.2 µM
[2]
  IC50: 47.1 ± 4.5 µM
[3]
  IC50: 30.7 ± 2 µM
[4]
  IC50: 40.17 ± 0.2 µM
